Test system: MS2 coat protein
Experiment: apparent Kd, MS2 coat protein; higher = weaker binding; RNA-MaP array
Procedure, shortened: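 For each design, the apparent Kd is the median of binding-curve fits across its clusters. Designs measured on fewer than 10 clusters were dropped. The RNAs were transcribed from sequenced DNA templates on an Illumina sequencing chip and incubated at room temperature, with or without input ligand, with fluorescently labeled MS2 coat protein at 1.5 nM to 3 μM.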

[1] = designed as: ON switch for flavin mononucleotide, no ligand
[2] = ligand present: flavin mononucleotide, designed as: ON switch for flavin mononucleotide
[3] = designed as: OFF switch for flavin mononucleotide, no ligand
[4] = ligand present: flavin mononucleotide, designed as: OFF switch for flavin mononucleotide
[5] = designed as: ON switch for tryptophan, no ligand
[6] = ligand present: tryptophan, designed as: ON switch for tryptophan
[7] = designed as: OFF switch for theophylline, no ligand
[8] = ligand present: theophylline, designed as: OFF switch for theophylline

Row | Sequence | apparent Kd [1] | apparent Kd [2] | apparent Kd [3] | apparent Kd [4] | also measured
1 | GCGUUUGCCAAAGGAUAUCAACAUGUGUUGCUUGCAUUCCUAUACAUGAGGAUCACCCAUGUGGCUGAGAAGGUUGAACACUGG | 18.2 nM | 14.1 nM |  |  | 
2 | AUAGAAAAUGUAAGGAUAUAUCGAAACAAUAAACGAAAGAAGGAACAUGAGGAUCACCCAUGUAAAGUAAUAAA |  |  | 10.3 nM | 9.25 nM | 
3 | AACAUGAGGAUCACCCAUGUCGGGUAUAGGAAUGUGUGUCUGCAGGAUAUGCCUUGCAUUGCAUAGCAGAAGGGCACGGCUCAG |  |  | 125 nM | 64.2 nM | 
4 | UUUUUCCUGUAUAUCGGUACAUGAGGAUCACCCAUGUUCCCAGAGGAUAUUUGAUGGUGGGUAACAAAGAAGGCUGGCUACAGG | 20.6 nM | 9.31 nM |  |  | 
5 | CUCCUGGCAGGAUAUACAUGAGGAUCACCCAUGUUCCGAGCGUCCCAAACGACACGGUGUAGAAGGGCCAAGAU |  |  | 12.8 nM | 17.3 nM | 
6 | ACAAAGACAGGAUAUACAAAUUACAACUAAUCAAGGAAAAGACAUGAGGAUCACCCAUGUAGAAGGGUCAAUAA |  |  | 26.9 nM | 20.5 nM | 
7 | ACCCGACAAGUGAGGAUAUUGAUAAGAGGAGCUUACAAGAAGGCACAUGAGGAUCACCCAUGUAUUAAGUGAAG |  |  | 7.97 nM | 9.8 nM | 
8 | GCUGCACAUUCGGCCGCCACUGCUGUUACAGGAAGCUAUAGCUCACAUGAGGAUCACCCAUGUCCCAGGACCGGGAAAGUAUGGA |  |  |  |  | apparent Kd [5]: 72.9 nM; apparent Kd [6]: 65.9 nM
9 | CGGAAGUGCAGCGCUUAAAGUACAUGAGGAUCACCCAUGUGAAAGGAUAUAUCGAAGUCAAAAUAAUAGAAGGUUCAGUGGGAU |  |  | 22.6 nM | 21.1 nM | 
10 | GUUCUGCAUAAGGAUAUAUGAGCACACGCAGACAUAGAAGGUAUGACAUGAGGAUCACCCAUGUCCUCUCGAGA |  |  | 8.5 nM | 8.65 nM | 
11 | UGACUGUGUGAGAAGGUGUUCCGCGCCCGGCCACAAGGAUAUCACAACGCUGCCCUACAUGAGGAUCACCCAUGUGAUUGCUAC | 29.5 nM | 25.8 nM |  |  | 
12 | UCGUGCAGUGAGGAUAUCCCGAAGGCUUCCAUUGGAGAAGGCACUACAUGAGGAUCACCCAUGUGGCUUGAUAA |  |  | 44 nM | 56.5 nM | 
13 | UUAAUACAUGAGGAUCACCCAUGUUAGGAUAUAGAAAUCGCUGGUGCGAGAAGACAGGCUAGAAGGAACACGGA |  |  | 10.2 nM | 9.62 nM | 
14 | AAAGCCUUUCUAGGAUAUCAAUACAGUCGUGGUUGAGAAGGAGAAACUGCGUUCUAGACAUGAGGAUCACCCAUGUCCUCAAUG | 98.6 nM | 71.9 nM |  |  | 
15 | AUUGUGAACCUGAUCGUAUAAUGUAGCGAUACCAGUAUAAUACAUUACCCUUGGCAGCGCGACACAUGAGGAUCACCCAUGUAAG |  |  |  |  | apparent Kd [7]: 26.5 nM; apparent Kd [8]: 39.4 nM
16 | UAUGUCGGGAAGAAGGUAAUAACGGGAUUGACAUGAGGAUCACCCAUGUGUACGAGUUAGUUGCUUAAGGAUAUUCUCGCCCAU |  |  | 6.37 nM | 5.73 nM | 
17 | UUGGCGUCAGGAUAUACCGGUCGAUUCACAAUGAACUCCGUACAUGAGGAUCACCCAUGUAGAAGGGACAGUGG |  |  | 6.22 nM | 6.07 nM | 
18 | UCGGUUCGCGGAGGAUAUACUUCACUUCAGGAAGUAGAAGGCCGGCGGUGCUAAGGGUCACAUGAGGAUCACCCAUGUCUUCAC | 30.6 nM | 20.7 nM |  |  | 
19 | GAACAACAUGAGGAUCACCCAUGUGACAGCCGUCAAGGAUAUUCCGGGAAAGGAGGUCCGGAAGAAGGUGAUCGUA | 265 nM | 341 nM |  |  | 
20 | CUACCAAAUUGAGGAUAUAGCCUGGGAGAACCAAGUUCCAUGAAAUACAUGAGGAUCACCCAUGUCUAGAAGGCAACAAUGGCC |  |  | 92.4 nM | 145 nM | 
21 | UCGGACGGAGGAUAUACUAUGACUCCCACGGCAUGUUACGCACAUGAGGAUCACCCAUGUAGAAGGCCGCCUAA |  |  | 4.27 nM | 7.41 nM | 
22 | UUUUUAUGGCAGACUACCGCACAUGAGGAUCACCCAUGUUACAGAAGGGACCACAUCCCACCUGGUCAGGAUAUGUAUACGCGG |  |  | 9.07 nM | 6.77 nM | 
23 | GACGCGAGCGCACUUACAUGAGGAUCACCCAUGUGUUCCGAAAGAAGGGCUAGUGUACCCGCAGAGCAGGAUAUUUCGAUUUGC | 186 nM | 121 nM |  |  | 
24 | GACGUGGAGUCAGGAUAUCGACGACAUUCUUAGCGAGAAGGGACCUAGCUUAGAUCAACAUGAGGAUCACCCAUGUCGAGUUUC |  |  | 21.7 nM | 20.4 nM | 
25 | GGGUACAUCUAGAAGGAGAAUCCUCUUGACAUGAGGAUCACCCAUGUCGUAGUCAAGACUAAAAUCUAGGAUAUAGCUGUGCGU |  |  | 233 nM | 165 nM | 
26 | UUCGCCACGCAAGGAUAUGAUACUUAUUGCUGUUCAGAAGGUGCGACAUGAGGAUCACCCAUGUGGUGUGUCCAGGGAGGCUAG |  |  | 333 nM | 336 nM | 
27 | CAGAACAACGAAGGAUAUGCGAAACAUGAGGAUCACCCAUGUGUGGUUUUACUCAAACACCUGUCGCAGAAGGUCGCGUAACGA |  |  | 37.9 nM | 31.1 nM | 
28 | ACAAUCACAUGAGGAUCACCCAUGUUAGACAGGGUCAAUGUGAAGGAUAUGAACAAUGAAAAUACUCAGAAGGUCAUAUUGAAA | 192 nM | 27.4 nM |  |  | 

Row | Sequence | apparent Kd [1] | apparent Kd [2] | apparent Kd [3] | apparent Kd [4] | also measured
29 | CUAAUUAUCGAGAAGGAACGACGCAUCACCGAUCUAGCACACAUGAGGAUCACCCAUGUACACCGUUAGGAUAUCGCAAACCAG |  |  | 8.46 nM | 9.82 nM | 
30 | UAGCAAUUACAUGAGGAUCACCCAUGUCUAUCGCAGAACAAGCAGGAUAUAGUGACACGACUCCGCUAGAAGGGCUCCUCUGUU | 62.4 nM | 55.3 nM |  |  | 
31 | UCAUGGUCAGGAUAUACGAUUAGACAUGGCUUCGAUAAGUCGUAGAAGGGACAUGAGGAUCACCCAUGUAGCAA |  |  | 109 nM | 33.5 nM | 
32 | UAUGCGUUUUCAGGAUAUGCACACAUGAGGAUCACCCAUGUAGGUCUGCGGCGGCAUCCUCCUUUGCAGAAGGGAAUCGCGCUU |  |  | 44.1 nM | 71.6 nM | 
33 | UUUUCUGAGGAGAAGGACGACCACAAACAUGAGGAUCACCCAUGUCUUACUAUCUGACCGCCAUCGUAGGAUAUCCCGAGGGAG | 11.2 nM | 10.2 nM |  |  | 
34 | AUCGACAAAGGAUAUGAUGCGAAUGACAUGAGGAUCACCCAUGUGGAGCCAAGUGUCCCGUCAGAAGGUUGUACGU |  |  | 152 nM | 313 nM | 
35 | UGAUUACAUGAGGAUCACCCAUGUGACUACGCCUCAGGAUAUGAUGACAAAUUCUAGAAGUCAGAAGGGAGUUUGU | 29.1 nM | 21.3 nM |  |  | 
36 | AGACAUGAGGAUCACCCAUGUGAAGUGGAUACCAGCCGCAGCGAUGGCCCUUGGCAGCCAGCUUUGUGUCGAUACAUCCGCACUU |  |  |  |  | apparent Kd [7]: 15.9 nM; apparent Kd [8]: 25.8 nM
37 | UAUGUACAUGAGGAUCACCCAUGUUAGGAUAUAUGGCCGCGCUUUAAACACCGUGCACAUAGAAGGAACAUUUG |  |  | 35 nM | 33.7 nM | 
38 | GGAAGUAGAUGUCAGGAUAUCAAAAGCAUAACAUGAGGAUCACCCAUGUCCAAAAGGCAGAGAAUUGAGAAGGGACGUAGGUUACA | 42.2 nM | 14.4 nM |  |  | 
39 | GACGGCUCGACGGCCGCCACUCCCUCCGACUGAAGGCACAGUGGACAUGAGGAUCACCCAUGUCCGAGGACCGGGUCGAUCCUGG |  |  |  |  | apparent Kd [5]: 17.7 nM; apparent Kd [6]: 17.6 nM
40 | CACGGCAUUGAGAAGGGAGUGACAUGGAACUGCUCAGGAUAUCAACACACAUUGUUAAAGAAAACAUGAGGAUCACCCAUGUUC | 11.2 nM | 9.28 nM |  |  | 
41 | CUUCAGGGUGCGGCCGCCACUUAUUAGGUGCUUGCGACGCCAGCACAUGAGGAUCACCCAUGUUCAAGGACCGGGCACCACCUUU |  |  |  |  | apparent Kd [5]: 11.5 nM; apparent Kd [6]: 12.6 nM
42 | AACAUGAGGAUCACCCAUGUUUCAGAUCCUCUCUGGUUCAAGUAGGAUAUGUGUGAUACGGAAGUACAGAAGGACUCCGGAGCA |  |  | 38.4 nM | 29.5 nM | 
43 | ACCACAGAGUAGAAGGUCCGACACGGCUCGUCGGAAGGAUAUACAUAUUGUUAGAGAUGGGAACAUGAGGAUCACCCAUGUGUC | 16.2 nM | 9.9 nM |  |  | 
44 | AUCUCUGACUAAGGAUAUGCGGCAAAGAGCCUCUCAGAAAACAUGAGGAUCACCCAUGUAUGGACGCAGAAGGUAGUAGCCCAC | 9.06 nM | 21.4 nM |  |  | 
45 | GUCUGAUGACAUGAGGAUCACCCAUGUUGUAGGGUUACCUUCAGAAGGGCGAACUCGUAUAGAGCGCAGGAUAUGAAUCAAAGA | 29.5 nM | 11.9 nM |  |  | 
46 | CGGGCCAUCUAAGGAUAUUUGCCGGCCCGAAGACAUGAGGAUCACCCAUGUGUGAACGGAUGUCGAAAGAAGGUAGACCUGGUC | 300 nM | 206 nM |  |  | 
47 | CGGCAACUGUAGAAGGAGCAUCCCACAUCUAAGCUAGGAUAUACGUAAUGUAUGUACAUGAGGAUCACCCAUGUGUGCACCAGG |  |  | 26.4 nM | 24.2 nM | 
48 | GUUCGUAGGUAGGAUAUAAGAGCUGUACUCUUCUUAGAAGGACCCACAUGAGGAUCACCCAUGUUUUGGGCGUG |  |  | 10.3 nM | 35.5 nM | 
49 | UAUUGUUUAGGAUAUACAUGAGGAUCACCCAUGUCAACGACCGUUAUAAAAUCUAAGUGUAGAAGGAAACGCCC |  |  | 13.4 nM | 12.1 nM | 
50 | GCUGACCAGGAGAAGGGAUACGGUCUCCUUGUGGAAAUGAACAUGAGGAUCACCCAUGUAUUAGAUCAGGAUAUCCAAUGGAGG |  |  | 13.4 nM | 14.4 nM | 
51 | AACAUGUCUCAAGGAUAUAAAACGCUAAAUGGCUUAGAAGGUGAGGCCGCUGUGAGGAUCCCUGACAUGAGGAUCACCCAUGUC | 10.8 nM | 9.76 nM |  |  | 
52 | AGCGAAUAAGGAUAUACGUGAAAAGCACUUAGAGUUGGAUCACAUGAGGAUCACCCAUGUAGAAGGUAUGACGA |  |  | 18.6 nM | 15.7 nM | 
53 | CAGUGAGAGUCGGCCGCCACUUAACGCAAGUAGCGCAACCCAAAACAUGAGGAUCACCCAUGUCGAAGGACCGGGACAAUGAGCG |  |  |  |  | apparent Kd [5]: 12.9 nM; apparent Kd [6]: 12.2 nM
54 | AGAAUAUGAAUAGGAUAUCUGCGUAAUGAUAAAAGAGAAGGAAUUAGAAGUAUUACAUGAGGAUCACCCAUGUUUGAUAAGAAA | 9.61 nM | 8.77 nM |  |  | 
55 | CGCUGUUGGCAGGAUAUAUUCGCAGCCCAGGCAAUAGAAGGGCCGACAUGAGGAUCACCCAUGUGUCUACAGGG |  |  | 117 nM | 341 nM | 

From the EternaBench riboswitch data
